Measured values: ChEMBL document CHEMBL4627381, “Licochalcone A Selectively Resensitizes ABCG2-Overexpressing Multidrug-Resistant Cancer Cells to Chemotherapeutic Drugs” (J Nat Prod, 2020)

Tests used:
S1-M1-80 [1] = assay: Potentiation of topotecan-induced apoptosis in human S1-M1-80 cells harboring ABCG2 (unknown origin) assessed as necrotic cells at 10 uM incubated for 48 hrs by annexin V/propidium iodide staining based flow cytometry (reference value: 0.4%); type: functional
S1 [2] = assay: Induction of apoptosis in human S1 cells assessed as necrotic cells at 10 uM incubated for 48 hrs in presence of topotecan by annexin V/propidium iodide staining based flow cytometry (reference value: 0.2%); type: functional
Summary of the method: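 S1 cells were exposed for 48 h to DMSO, 10 μM compound, 5 μM topotecan, or 5 μM topotecan plus 10 μM compound. They were then stained with 1.25 μg/mL annexin V–FITC and 0.1 mg/mL PI for 15 min at room temperature. 10000 cells per sample were analysed by flow cytometry; three independent experiments.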

LS180 = assay: Upregulation of ABCG2 mRNA expression in human LS180 cells at 1 uM by […] relative to control; type: functional
[3] = target: T1, Broad substrate specificity ATP-binding cassette transporter ABCG2 (Homo sapiens, UniProt Q9UNQ0); assay: Inhibition of ABCG2 (unknown origin)-mediated pheophorbide A efflux in H460-MX20 cells incubated for 1 hr by FACScan flow cytometry; type: cell-based
T1 sequence (Q9UNQ0 whole entry): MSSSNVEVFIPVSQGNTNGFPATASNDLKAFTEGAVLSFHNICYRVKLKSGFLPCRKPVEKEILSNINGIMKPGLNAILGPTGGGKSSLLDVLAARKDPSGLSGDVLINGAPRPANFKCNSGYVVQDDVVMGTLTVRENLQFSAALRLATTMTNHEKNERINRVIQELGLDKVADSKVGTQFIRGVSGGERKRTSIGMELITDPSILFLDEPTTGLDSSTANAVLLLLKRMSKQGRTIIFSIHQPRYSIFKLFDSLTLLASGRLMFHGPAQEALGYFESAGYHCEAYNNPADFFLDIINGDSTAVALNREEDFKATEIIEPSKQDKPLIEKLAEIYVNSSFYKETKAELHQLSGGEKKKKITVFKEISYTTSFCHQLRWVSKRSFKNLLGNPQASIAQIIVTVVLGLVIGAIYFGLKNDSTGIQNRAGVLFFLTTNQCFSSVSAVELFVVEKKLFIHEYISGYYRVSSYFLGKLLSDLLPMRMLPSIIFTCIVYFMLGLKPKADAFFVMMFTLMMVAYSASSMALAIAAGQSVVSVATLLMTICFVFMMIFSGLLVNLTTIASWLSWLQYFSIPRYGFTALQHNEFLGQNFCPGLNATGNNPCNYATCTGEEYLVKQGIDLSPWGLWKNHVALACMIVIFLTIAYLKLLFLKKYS
Summary of the method: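 Cells held drug-free 7 days. 3 × 10^5 cells were suspended in IMDM with 5% FCS and loaded with pheophorbide A (ex 395/em 670 nm) for 1 h, with or without LCA (20 μM for single-concentration accumulation) or Ko143 3 μM as reference. Read immediately by flow cytometry. Efflux inhibition was run over a concentration range; mean ± SD of three experiments.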

S1-M1-80 [4] = assay: Cytotoxicity against human S1-M1-80 cells harboring ABCG2 (unknown origin) after 72 hrs by MTT assay; type: functional, cell-based; conditions: S1-M1-80, 72 h
Summary of the method: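 Cells seeded at 5000/well, allowed 24 h, then exposed to a concentration series for 72 h at 37 °C in DMSO vehicle (up to 0.5% v/v). HEK293 lines were read with CCK-8 and cancer lines with MTT. IC50 was taken from fitted dose-response curves over at least three independent experiments. Lines were kept drug-free for 7 days before assay.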

NCI-H460 = assay: Effect on topotecan-induced cytotoxicity against human H460 cells assessed as fold change in topotecan IC50 at 2 uM after 72 hrs by MTT assay relative to topotecan IC50; type: functional
Summary of the method: (§1)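 Parental S1 colon and H460 lung cancer cells were exposed for 72 h to a mitoxantrone or topotecan concentration series, with or without modulator at 0.5–3.0 μM, and read by MTT. Fold-reversal is IC50 without modulator divided by IC50 with modulator, taken from dose-response curves of three independent experiments.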

S1 [5] = assay: Effect on topotecan-induced cytotoxicity against human S1 cells assessed as fold change in topotecan IC50 at 2 uM after 72 hrs by MTT assay relative to topotecan IC50; type: functional; summary of the method: as §1
[6] = target: T1, Broad substrate specificity ATP-binding cassette transporter ABCG2; assay: Reversal of ABCG2 (unknown origin)-mediated multidrug resistance in human S1-M1-80 cells assessed as fold-change in mitoxantrone IC50 at 2 uM after 72 hrs by MTT assay relative to mitoxantrone IC50; type: cell-based; conditions: s1-m1-80, 72 h
Summary of the method: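 MTT readout in S1-M1-80 colon cancer cells (mitoxantrone-selected, held in 80 μM mitoxantrone, then drug-free 7 days before assay). Cells were seeded at 5000/well for 24 h, then given increasing mitoxantrone or topotecan with DMSO or non-toxic modulator for 72 h at 37 °C. IC50 came from fitted dose-response curves (at least three independent experiments). Fold-reversal = IC50 without modulator ÷ IC50 with modulator.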

HEK293 [7] = assay: Effect on topotecan-induced cytotoxicity against HEK293 cells assessed as fold change in topotecan IC50 at 0.5 uM after 72 hrs by CCK8 assay relative to topotecan IC50; type: cell-based; conditions: human, hek293, 72 h
Summary of the method: (§2)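 Reversal assay in parental pcDNA-HEK293 and transfected HEK293 lines (ABCB1 for colchicine, ABCC1 for etoposide, ABCG2 for mitoxantrone/topotecan). Substrate drug series was given with or without nontoxic modulator (0.5, 1.0, 2.0 or 3.0 μM) for 72 h, with a CCK-8 read-out. Fold-reversal is substrate IC50 without modulator divided by IC50 with modulator. Three independent experiments.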

HEK293 [8] = assay: Effect on mitoxantrone-induced cytotoxicity against HEK293 cells assessed as fold change in mitoxantrone IC50 at 1 uM after 72 hrs by CCK8 assay relative to mitoxantrone IC50; type: cell-based; conditions: human, hek293, 72 h; summary of the method: as §2
HEK293 [9] = assay: Effect on mitoxantrone-induced cytotoxicity against HEK293 cells assessed as fold change in mitoxantrone IC50 at 0.5 uM after 72 hrs by CCK8 assay relative to mitoxantrone IC50; type: cell-based; conditions: human, hek293, 72 h; summary of the method: as §2
[10] = target: Multidrug resistance-associated protein 1 (Homo sapiens, UniProt P33527); assay: Reversal of human ABCC1-mediated multidrug resistance in HEK293/MRP1 cells assessed as fold-change in etoposide IC50 at 0.5 uM after 72 hrs by CCK8 relative to etoposide IC50; type: cell-based
Summary of the method: (§3)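 Cells were seeded at 5000/well for 24 h, then given colchicine, etoposide, mitoxantrone or topotecan ± non-toxic modulator (0.5–3.0 μM) for 72 h, with DMSO up to 0.5%. IC50 came from fitted curves (mean ± SD, three experiments). Fold-reversal = IC50 without modulator ÷ IC50 with modulator.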

HEK293 [11] = assay: Effect on etoposide-induced cytotoxicity against HEK293 cells assessed as fold change in etoposide IC50 at 0.5 uM after 72 hrs by CCK8 assay relative to etoposide IC50; type: cell-based; conditions: human, hek293, 72 h; summary of the method: as §2
HEK293 [12] = assay: Effect on Colchicine-induced cytotoxicity against HEK293 cells assessed as fold change in colchicine IC50 at 1 uM after 72 hrs by CCK8 assay relative to colchicine IC50; type: cell-based; conditions: human, hek293, 72 h; summary of the method: as §2
[13] = target: T1, Broad substrate specificity ATP-binding cassette transporter ABCG2; assay: Reversal of human ABCG2-mediated multidrug resistance in HEK293/R482 cells assessed as potentiation of topotecan-induced cytotoxicity after 72 hrs by CCK8 assay; type: cell-based; summary of the method: as §3

Sequence of Multidrug resistance-associated protein 1 (P33527 whole entry): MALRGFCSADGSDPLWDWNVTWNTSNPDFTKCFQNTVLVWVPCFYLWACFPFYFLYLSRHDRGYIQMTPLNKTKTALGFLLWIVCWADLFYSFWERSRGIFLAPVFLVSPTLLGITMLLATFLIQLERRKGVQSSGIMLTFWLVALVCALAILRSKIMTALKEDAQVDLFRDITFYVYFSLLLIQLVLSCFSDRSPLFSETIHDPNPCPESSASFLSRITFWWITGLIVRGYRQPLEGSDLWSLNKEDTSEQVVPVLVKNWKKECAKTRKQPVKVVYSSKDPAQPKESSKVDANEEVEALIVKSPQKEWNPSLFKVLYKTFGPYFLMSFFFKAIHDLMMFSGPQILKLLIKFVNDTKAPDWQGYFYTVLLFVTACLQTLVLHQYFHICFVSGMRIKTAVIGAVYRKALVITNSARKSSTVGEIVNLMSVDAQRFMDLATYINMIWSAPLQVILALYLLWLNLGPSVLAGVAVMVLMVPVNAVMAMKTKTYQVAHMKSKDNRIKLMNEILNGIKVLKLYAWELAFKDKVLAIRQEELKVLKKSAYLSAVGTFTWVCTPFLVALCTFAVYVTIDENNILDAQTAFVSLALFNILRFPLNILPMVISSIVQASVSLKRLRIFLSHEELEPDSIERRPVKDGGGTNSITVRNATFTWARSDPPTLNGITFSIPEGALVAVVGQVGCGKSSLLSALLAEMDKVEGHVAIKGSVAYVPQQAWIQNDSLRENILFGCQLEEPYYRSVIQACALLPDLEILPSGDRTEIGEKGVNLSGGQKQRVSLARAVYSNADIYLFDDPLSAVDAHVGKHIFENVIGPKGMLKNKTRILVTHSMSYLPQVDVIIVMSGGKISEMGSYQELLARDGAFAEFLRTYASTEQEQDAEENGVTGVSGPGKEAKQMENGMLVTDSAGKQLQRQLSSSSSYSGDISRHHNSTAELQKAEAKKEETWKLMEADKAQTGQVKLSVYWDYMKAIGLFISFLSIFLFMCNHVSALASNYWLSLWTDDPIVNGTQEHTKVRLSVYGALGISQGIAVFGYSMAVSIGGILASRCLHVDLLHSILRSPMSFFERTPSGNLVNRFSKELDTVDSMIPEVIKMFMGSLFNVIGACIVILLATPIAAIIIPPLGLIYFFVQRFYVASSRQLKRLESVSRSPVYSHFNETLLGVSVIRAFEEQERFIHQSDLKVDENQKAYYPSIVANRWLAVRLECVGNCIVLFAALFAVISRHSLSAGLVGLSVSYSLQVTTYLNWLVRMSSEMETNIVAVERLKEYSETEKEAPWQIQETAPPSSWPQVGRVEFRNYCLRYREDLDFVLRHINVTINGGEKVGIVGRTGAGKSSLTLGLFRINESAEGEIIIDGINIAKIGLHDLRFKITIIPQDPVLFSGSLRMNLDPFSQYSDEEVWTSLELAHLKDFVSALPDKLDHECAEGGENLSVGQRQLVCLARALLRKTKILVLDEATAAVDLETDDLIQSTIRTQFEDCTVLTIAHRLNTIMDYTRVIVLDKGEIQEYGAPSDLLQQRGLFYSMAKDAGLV

Compound: C=CC(C)(C)c1cc(/C=C/C(=O)c2ccc(O)cc2)c(OC)cc1O [LICOAGROCHACONE A]
- Activity (S1-M1-80 [1]): 0.8%
- Activity (S1 [2]): 3%
- fold change (FC) (LS180): 2 - 6
- inhibition (INH) [3]: Dose-dependent effect
- IC50 (S1-M1-80 [4]): 10 to 50 µM
- fold change (FC) (NCI-H460): 1.7
- fold change (FC) (S1 [5]): 0.9
- fold change (FC) [6]: 28
- fold change (FC) (HEK293 [7]): 0.9
- fold change (FC) (HEK293 [8]): 1
- fold change (FC) (HEK293 [9]): 0.9
- fold change (FC) [10]: 1.2
- fold change (FC) (HEK293 [11]): 0.7
- fold change (FC) (HEK293 [12]): 1.1
- Activity [13]: Dose-dependent effect
